High-throughput results as filed in PubChem BioAssay.
HEK293 NFkB inh – inhibitors of the PMA/ionomycin-induced NF-kB reporter in HEK293 cells; HEK-293 NF-kB luciferase reporter, luminescence; inhibition, % at 3 µM; 0.21% of 62,000 active;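 active = inhibition above the mean of all tested compounds plus 3 SD, cut at about 40% in these data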;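 also: 0% = stimulated DMSO wells and 100% = 10 µM reference inhibitor 5653914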
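System: NF-kB luciferase reporter HEK-293 cells | Replication: Single test | Control set: DMSO vs reference inhibitor | Evaluation: % inhibition | Schedule: 1 h pretreatment, 16 h stimulation, 37 °C | Probe or stimulus: PMA with ionomycin | Compound dosing: One dose, 3 µM | Detection: Luciferase luminescence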
D1 allo mod – allosterically modulates the human D1 dopamine receptor; B-score at 10 µM; P21728; AID 641; HEK293 D1, CRE-luciferase, dopamine EC30 potentiation; actives deviate in either direction; 5.9% of 58,000 active;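 active = luminescence count or its row- and column-corrected plate score outside the 99.7% band of the plate's sample wells, on either side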
E coli RNAP – Escherichia coli RNA polymerase inhibition; P0A8V2; E. coli RNA polymerase, fluorescence transcription assay; inhibition, %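 (tested at 10 µM)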; 0.2% of 62,000 active; in the data active = inhibition above about 20%;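 also: 0% = enzyme without compound and 100% = no enzyme blank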
DAT uptake mod – human DAT dopamine uptake with cocaine, either direction. LLC-PK1 hDAT cells, [14C]-dopamine uptake with cocaine IC80; actives deviate in either direction. AID 449768. Q01959. 1.3% of 110,000 active. B-score at 10 µM;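 active = Z score or B-score, a plate-position-corrected score, falls beyond the plate's 99.7% confidence bounds, in either direction; inactive = both scores lie inside the 99.7% bounds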;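 also: scored against the spread of the other compound wells on the same plate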
Target sequence (Q01959 whole entry, looked up): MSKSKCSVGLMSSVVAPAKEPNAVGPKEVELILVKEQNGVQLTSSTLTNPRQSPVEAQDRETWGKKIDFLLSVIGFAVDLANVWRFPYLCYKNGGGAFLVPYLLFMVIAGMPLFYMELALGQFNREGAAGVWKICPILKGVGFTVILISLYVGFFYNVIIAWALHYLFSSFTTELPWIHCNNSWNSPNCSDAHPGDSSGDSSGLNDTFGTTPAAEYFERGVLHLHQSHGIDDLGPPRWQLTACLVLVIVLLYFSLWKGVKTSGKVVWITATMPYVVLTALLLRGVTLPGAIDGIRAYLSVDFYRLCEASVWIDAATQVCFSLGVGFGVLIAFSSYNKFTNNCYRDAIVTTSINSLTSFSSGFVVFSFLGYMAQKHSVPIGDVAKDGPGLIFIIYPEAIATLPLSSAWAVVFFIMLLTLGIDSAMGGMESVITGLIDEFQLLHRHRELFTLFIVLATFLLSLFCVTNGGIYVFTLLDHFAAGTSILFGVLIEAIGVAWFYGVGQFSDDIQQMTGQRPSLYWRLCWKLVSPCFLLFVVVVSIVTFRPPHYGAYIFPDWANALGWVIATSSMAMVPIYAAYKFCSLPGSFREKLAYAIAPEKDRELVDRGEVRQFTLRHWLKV
AP complement – orthogonal test for alternative complement pathway inhibitors. 0.08% of 62,000 active. Human serum alternative complement pathway, LPS-coated ELISA, C3 deposition; tested in compound mixtures. inhibition, % at 5 µM;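 active = inhibition above 30% in each of the two pooled mixtures holding the compound, so the lower value exceeds 30%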;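 also: 0% = serum in Mg-EGTA without compound and 100% = EDTA serum blank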
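Test system: human serum alternative complement pathway, C3 deposition on LPS-coated wells; also added: Plate-bound LPS; doses: 5 µM per compound in ten-compound mixtures; schedule: 1 h at 37 °C; detection: Anti-C3 ELISA, OD 450 nm; evaluation: percent inhibition of C3 deposition onto LPS; repeats: two pool placements per compound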
D1 mod confirm – confirmation of human D1 dopamine receptor allosteric modulators. shares compounds with D1 allo mod. HEK293 D1 CRE-luciferase, dopamine EC30 potentiation; stronger effect = higher value. luminescence at 10 µM. 88% of 2,200 active;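 active = luminescence in either of two replicates above the same-plate mean plus 3 SD of the low-dose dopamine control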
D1 ag no DA – D1 (human) signaling in absence of dopamine; luminescence at 10 µM; HEK293 D1 CRE-luciferase, luminescence, no dopamine; stronger effect = higher value; shares compounds with D1 allo mod; 0.8% of 1,900 active; in the data active = luminescence above about 3900
Isoprot counter – isoproterenol response counter-screen activity for D1 modulators; shares compounds with D1 allo mod; HEK293 D1 CRE-luciferase, isoproterenol EC30 counter-screen; calls only at 10 µM; 63% of 2,200 active;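 active = luminescence in either replicate above plate mean of wells with a partly effective reference agonist dose plus 3 SD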;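 also: isoproterenol raises cAMP through native beta-adrenoceptor Gs so signal bypasses D1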
Active calls of the source: *; i = inactive; nt = no result shown; + = active, no number. Many of the other results were omitted from the sample, so hits are more common in it than they were.

SMILES	HEK293 NFkB inh	D1 allo mod	E coli RNAP	DAT uptake mod	AP complement	D1 mod confirm	D1 ag no DA	Isoprot counter
O=C(Nc1ccc(CN2CCOCC2)cc1)c1ccccc1F	nt	nt	nt	-1.24	nt	nt	nt	nt
CCC(C)c1cc(S(=O)(=O)N2CCOCC2)ccc1OC (stereo unspecified)	14.4	9.49*	5.8	0.0281	-7.5	11376*	nt	+
O=c1oc2ccccc2c2c1ncn2-c1ccccc1	11.3	3.63*	-6.8	-1.28	8.3	9304*	1488	+
CCOc1cc(N2CCOCC2)c(OCC)cc1NC(=O)Cc1ccc(OC)c(OC)c1	13.6	2.21	6.9	nt	0.9	nt	nt	nt
CCOC(=O)c1c(N)nn(C(=O)C(C)C)c1-c1ccccc1	12.6	6.8*	9.1	-0.447	-0.3	18276*	1576	+
COc1ccc(CNC(=O)c2cc(-c3ccc(OC)c(OC)c3)on2)cc1	13.2	1.36	14.3	-0.431	0.8	nt	nt	nt
CCOc1ccc2ccccc2c1C(=O)Nc1cc(=O)n(C)c(=O)n1C	15.8	0.0613	2.2	1.34	30.3	nt	nt	nt
CCOC(=O)c1[nH]c2ccccc2c1NC(=O)CC	17.1	-0.0512	2.8	nt	26.7	nt	nt	nt
Cc1cc(NC(=O)c2cc(S(=O)(=O)N3CCCCC3)ccc2C)n(-c2ccccn2)n1	15.5	21.2*	-3.8	1.1	7.9	16476*	1732	+
COc1cc([C@@H]2c3cc4c(cc3[C@H](O)[C@H]3COC(=O)[C@H]23)OCO4)cc(OC)c1OC	nt	7.06*	12.4	-0.988	-0.6	8908*	1648	+
CCOC(=O)C1=C(C)NC(=O)NC1c1c(OCC(=O)N2CCCCC2)ccc2ccccc12 (stereo unspecified)	10.7	0.108	1.9	0.23	10.0	nt	nt	nt
COc1ccc(C(=O)N2CCN(S(=O)(=O)c3ccc(C)cc3C)CC2)cc1OC	16.0	4.65*	1.3	1.33	26.7	10368*	1512	+
C=CCNc1cccc(Br)c1	nt	nt	nt	0.232	nt	nt	nt	nt
CC(C)C(=O)Nc1cccc(-c2nc3ccccc3o2)c1	-1.5	-0.628	1.3	0.0647	8.4	nt	nt	nt
CCN(CC)C(=O)CC(c1ccc(N(C)C)cc1)c1c(OC)cc(OC)c2ccc(=O)oc12 (stereo unspecified)	nt	nt	nt	0.951	nt	nt	nt	nt
Cc1cc(C)c(OCC(=O)Nc2nnn(C)n2)c(Br)c1	8.2	0.037	4.8	-1.15	2.1	nt	nt	nt
CCCCCCCCCCn1c2c(c(=N)c3c1CCC3)CCC2	nt	nt	nt	-0.698	nt	nt	nt	nt
CN(C(=O)c1ccc(Cl)cc1)C1=CCCCC1CCC#N (stereo unspecified)	13.2	0.922	7.6	0.364	13.1	nt	nt	nt
CC(=O)c1ccc(N2CCN(C(=O)COc3ccccc3F)CC2)c(F)c1	nt	nt	nt	0.377	nt	nt	nt	nt
Cc1cccc(OCC(=O)Nc2ccc(N3CCN(C(=O)c4ccco4)CC3)cc2)c1	nt	nt	nt	-0.0216	nt	nt	nt	nt
Cc1cc(C)n(-c2ccc(C(=O)N3CCc4ccccc43)cc2)n1	10.7	0.376	-1.2	0.188	2.3	nt	nt	nt
Cc1ccnc(SCCn2c(N3CCOCC3)nc3c2c(=O)n(C)c(=O)n3C)n1	7.6	-0.495	nt	nt	nt	nt	nt	nt
COc1ccc(-c2c3c(=O)n(C)c(=O)n(C)c3cn2-c2ccccc2)cc1	-5.2	6.46*	3.3	0.491	11.6	12728*	1536	i
COc1ccccc1-c1cc(C2CC2)nc(N)c1C#N	-10.1	9.4*	3.7	-0.0915	-1.2	11344*	1800	+
C/C(=N\NC(=S)NC(C)C)c1ccc(-n2ccnc2)cc1	nt	nt	nt	0.224	nt	nt	nt	nt
SMILES	HEK293 NFkB inh	D1 allo mod	E coli RNAP	DAT uptake mod	AP complement	D1 mod confirm	D1 ag no DA	Isoprot counter
COc1ccccc1C(=O)Nc1ccc2c(c1)OCO2	nt	nt	6.7	-0.227	17.0	nt	nt	nt
CCn1c(SCC(=O)OCc2ccccc2)nc2c1c(=O)n(C)c(=O)n2C	11.3	3.95*	-0.1	0.419	-3.3	5976	1308	i
CC(=O)n1cc([C@@H]2C=C(C(=O)N3CCOCC3)O[C@H](OCCCCO)C2)c2ccccc21	nt	nt	nt	1.15	nt	nt	nt	nt
Cn1nnnc1Sc1ncnc2scc(-c3ccc(F)cc3)c12	36.5	11.9*	3.5	nt	20.1	4984	1648	i
CCCSc1oc(-c2ccco2)nc1S(=O)(=O)c1ccccc1	10.0	17.1*	5.0	0.636	3.1	14944*	1692	+
CCOC(=O)N1CCC(N2Cc3cccc(C(=O)NC(C)c4ccc5c(c4)OCCO5)c3C2=O)CC1 (stereo unspecified)	14.9	2.41*	-9.3	0.224	1.2	8332*	1632	i
COc1ccc(-c2cc(C(=O)N(C)Cc3ccccc3)no2)cc1OC	9.0	17*	-0.2	2.09	10.4	18128*	nt	+
Cc1cc(Nc2ccccc2Br)n2nc(C)nc2n1	4.6	-0.148	-4.5	nt	5.0	nt	nt	nt
COc1ccc(-c2nnc(COc3ccc4ccccc4c3)o2)cc1OC	nt	4.87*	1.5	2.85*	11.3	20456*	1420	+
Cc1ccc(Nc2nc(N)nc(CN3CCN(C(=O)c4ccco4)CC3)n2)cc1Cl	13.4	5.45*	8.5	2.38	21.7	12072*	1624	+
Cn1c(C(C#N)C2=C(Cl)C(=O)N(c3ccccc3)C2=O)nc2ccccc21 (stereo unspecified)	8.5	-0.888	9.5	0.174	-1.6	nt	nt	nt
Fc1cccc(-c2cc3nc4c(c(N5CCC6(CC5)OCCO6)n3n2)CCCC4)c1	4.5	1.09	-4.2	1.64	2.2	nt	nt	nt
Cc1cc(C)c2c(n1)sc1c(N3CCN(CCO)CC3)ncnc12	6.6	7.23*	2.4	1	15.7	11076*	1676	+
O=C(CCNS(=O)(=O)c1ccc2c(c1)CCC(=O)N2)NCc1ccc2c(c1)OCO2	7.9	2.86*	5.4	-1.63	9.8	6928*	1720	i
CCc1nnc(NC(=O)[C@@H](NC(=O)c2cccc(S(=O)(=O)N(CC)CC)c2)C(C)C)s1	nt	nt	nt	0.856	nt	nt	nt	nt
COc1ccc(S(=O)(=O)N(C)c2ccc(C(=O)N3CCOCC3)cc2)cc1OC	4.5	14.7*	4.4	-0.0616	-4.1	16652*	1416	i
CCOc1nc(C)ccc1-c1noc(-c2ccco2)n1	12.1	7.25*	1.7	-0.51	4.8	16212*	1800	+
O=C(c1ccco1)N1CCN(S(=O)(=O)c2ccc3c(c2)CCN3C(=O)C2CCC2)CC1	4.3	2.58*	-10.3	0.893	-12.6	11588*	1732	+
CCn1c(-c2ccsc2)nc2c1c(=O)[nH]c(=O)n2Cc1ccccc1	26.7	6.34*	3.0	2.35	3.1	16576*	1684	+
O=C1CC(c2cccs2)c2cc3c(cc2N1)OCCO3 (stereo unspecified)	7.5	7.02*	10.7	-0.0314	12.2	10536*	1296	i
CC1(C)Cc2nc3oc4c(NCc5ccccc5)ncnc4c3cc2CO1	15.6	0.204	2.9	nt	15.1	nt	nt	nt
